Legend:
Assay type in all cases: functional, organism-based
[1] = test system: Mycolicibacterium smegmatis; experiment: 100% inhibition of growth of rifampicin resistant Mycobacterium smegmatis 607 strain in vitro
In short: (§1)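 M. smegmatis ATCC607-derived strains (one of three used, including a dapsone-sensitive one) were grown in modified Kirchner's medium with 0.5% Tween 80, inoculated with 10^5 viable cells. Drugs were added in DMSO (2% final). Roller tubes were incubated at 37 °C for 72 h. Growth was read as spectrophotometric transmission.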

[2] = test system: Mycolicibacterium smegmatis; experiment: 100% inhibition of growth of clofazimine resistant Mycobacterium smegmatis 607 strain in vitro
In short: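 Strain: 20× step-up clofazimine-resistant mutant of M. smegmatis ATCC607. 10^5 viable cells inoculated into modified Kirchner's medium with 0.5% Tween 80. Drugs were added in DMSO (2% final in all tubes). Roller tubes were incubated at 37 °C for 72 h. Growth was read as optical transmission in a spectrophotometer.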

[3] = test system: Mycolicibacterium smegmatis; experiment: Concentration for 100% inhibition of growth of dapsone sensitive Mycobacterium smegmatis 607 strain in vitro; in short: as §1

Compound | Concentration [1] | Concentration [2] | Concentration [3]
COC(C/N=c1\cc2n(-c3ccc(Cl)cc3)c3ccccc3nc-2cc1Nc1ccc(Cl)cc1)OC | 5 µg/mL | 60 µg/mL | 4 µg/mL
c1ccc(Nc2cc3nc4ccccc4n(-c4ccccc4)c-3c/c2=N\CCN2CCCC2)cc1 | 0.4 µg/mL | 2 µg/mL | 0.4 µg/mL
Clc1ccc(Nc2cc3nc4ccccc4n(-c4ccc(Cl)cc4)c-3c/c2=N\CC2CCCCC2)cc1 | 3 µg/mL | 100 µg/mL | 3 µg/mL
Cc1ccc(Nc2cc3nc4ccccc4n(-c4ccc(C)cc4)c-3c/c2=N\CC2CCNCC2)cc1 | 0.3 µg/mL | 0.4 µg/mL | 0.2 µg/mL
c1ccc(Nc2cc3nc4ccccc4n(-c4ccccc4)c-3c/c2=N\CCN2CCOCC2)cc1 | 2 µg/mL | 10 µg/mL | 2 µg/mL
CN1CCN(CCC/N=c2\cc3n(-c4ccc(Cl)cc4)c4ccccc4nc-3cc2Nc2ccc(Cl)cc2)CC1 | 0.3 µg/mL | 1 µg/mL | 0.3 µg/mL
NCCC/N=c1\cc2n(-c3ccc(Cl)cc3)c3ccccc3nc-2cc1Nc1ccc(Cl)cc1 | 0.4 µg/mL | 1 µg/mL | 0.3 µg/mL
Clc1ccc2c(c1)nc1cc(Nc3ccccc3)/c(=N/CC3CCNCC3)cc-1n2-c1ccccc1 | 0.4 µg/mL | 1 µg/mL | 0.2 µg/mL
c1ccc(Nc2cc3nc4ccccc4n(-c4ccccc4)c-3c/c2=N\CCCNC2CCCCC2)cc1 | 0.2 µg/mL | 0.6 µg/mL | 0.2 µg/mL
Clc1ccc(Nc2cc3nc4ccccc4n(-c4ccc(Cl)cc4)c-3c/c2=N\C2CCCC2)cc1 | 3 µg/mL | 20 µg/mL | 3 µg/mL
CC1CCC(/N=c2\cc3n(-c4ccc(Cl)cc4)c4ccccc4nc-3cc2Nc2ccc(Cl)cc2)CC1 (stereo not drawn) | 7.5 µg/mL | 25 µg/mL | 7.5 µg/mL
CCCNCCC/N=c1\cc2n(-c3ccc(Cl)cc3)c3ccccc3nc-2cc1Nc1ccc(Cl)cc1 | 0.2 µg/mL | 2 µg/mL | 0.2 µg/mL
Clc1ccc(Nc2cc3nc4ccccc4n(-c4ccc(Cl)cc4)c-3c/c2=N\CCCN2CCCCC2)cc1 | 0.3 µg/mL | 2 µg/mL | 0.2 µg/mL
Cc1ccc(Nc2cc3nc4ccccc4n(-c4ccc(C)cc4)c-3c/c2=N\CCO)cc1 | 8 µg/mL | 12 µg/mL | 4 µg/mL
CC(C)CC/N=c1\cc2n(-c3ccc(Cl)cc3)c3ccccc3nc-2cc1Nc1ccc(Cl)cc1 | 3 µg/mL | 80 µg/mL | 2 µg/mL
Clc1ccc(Nc2cc3nc4ccccc4n(-c4ccc(Cl)cc4)c-3c/c2=N\CCN2CCOCC2)cc1 | 1 µg/mL | 20 µg/mL | 1 µg/mL
CCC/N=c1\cc2n(-c3ccc(Cl)cc3)c3ccccc3nc-2cc1Nc1ccc(Cl)cc1 | 3 µg/mL | 100 µg/mL | 3 µg/mL
NCCCCCC/N=c1\cc2n(-c3ccc(Cl)cc3)c3ccccc3nc-2cc1Nc1ccc(Cl)cc1 | 0.8 µg/mL | 2 µg/mL | 0.3 µg/mL
OCCN(CCO)CCC/N=c1\cc2n(-c3ccc(Cl)cc3)c3ccccc3nc-2cc1Nc1ccc(Cl)cc1 | 1 µg/mL | 3 µg/mL | 0.6 µg/mL

Compound | Concentration [1] | Concentration [2] | Concentration [3]
Clc1ccc(Nc2cc3nc4ccccc4n(-c4ccc(Cl)cc4)c-3c/c2=N\CC2CCNCC2)cc1 | 0.2 µg/mL | 0.6 µg/mL | 0.2 µg/mL
CNCCC/N=c1\cc2n(-c3ccc(Cl)cc3)c3ccccc3nc-2cc1Nc1ccc(Cl)cc1 | 0.3 µg/mL | 0.6 µg/mL | 0.2 µg/mL
CCN1CCCC(/N=c2\cc3n(-c4ccc(Cl)cc4)c4ccccc4nc-3cc2Nc2ccc(Cl)cc2)C1 (stereo not drawn) | 0.5 µg/mL | 8 µg/mL | 0.5 µg/mL
CCC(CO)/N=c1\cc2n(-c3ccc(Cl)cc3)c3ccccc3nc-2cc1Nc1ccc(Cl)cc1 (stereo not drawn) | 10 µg/mL | 100 µg/mL | 2 µg/mL
c1ccc(Nc2cc3nc4ccccc4n(-c4ccccc4)c-3c/c2=N\C2CCCCC2)cc1 | 2 µg/mL | 10 µg/mL | 3 µg/mL
CCC(CO)/N=c1\cc2n(-c3ccccc3)c3ccccc3nc-2cc1Nc1ccccc1 (stereo not drawn) | 30 µg/mL | 100 µg/mL | 2 µg/mL
CCC/N=c1\cc2n(-c3ccccc3)c3ccccc3nc-2cc1Nc1ccccc1 | 3 µg/mL | 20 µg/mL | 2 µg/mL
Clc1ccc(Nc2cc3nc4ccccc4n(-c4ccc(Cl)cc4)c-3c/c2=N\C2CCCCCC2)cc1 | 3 µg/mL | 50 µg/mL | 2 µg/mL
NCCCC/N=c1\cc2n(-c3ccc(Cl)cc3)c3ccccc3nc-2cc1Nc1ccc(Cl)cc1 | 0.3 µg/mL | 0.5 µg/mL | 0.2 µg/mL
CC(C)C/N=c1\cc2n(-c3ccccc3)c3ccccc3nc-2cc1Nc1ccccc1 | 3 µg/mL | 20 µg/mL | 2 µg/mL
c1ccc(Nc2cc3nc4ccccc4n(-c4ccccc4)c-3c/c2=N\CCN2CCCCC2)cc1 | 0.4 µg/mL | 2 µg/mL | 0.4 µg/mL
OCC/N=c1\cc2n(-c3ccccc3)c3ccc(Cl)cc3nc-2cc1Nc1ccccc1 | 4 µg/mL | 100 µg/mL | 2 µg/mL
CC1CCCCN1CCC/N=c1\cc2n(-c3ccc(Cl)cc3)c3ccccc3nc-2cc1Nc1ccc(Cl)cc1 (stereo not drawn) | 0.2 µg/mL | 2 µg/mL | 0.2 µg/mL
CC/N=c1\cc2n(-c3ccccc3)c3ccccc3nc-2cc1Nc1ccccc1 | 3 µg/mL | 20 µg/mL | 3 µg/mL
Cc1ccc(Nc2cc3nc4ccccc4n(-c4ccc(C)cc4)c-3c/c2=N\CC(C)C)cc1 | 3 µg/mL | 100 µg/mL | 2 µg/mL
CC(CN(C)C)/N=c1\cc2n(-c3ccc(Cl)cc3)c3ccccc3nc-2cc1Nc1ccc(Cl)cc1 (stereo not drawn) | 1.2 µg/mL | 16 µg/mL | 0.8 µg/mL
c1ccc(Nc2cc3nc4ccccc4n(-c4ccccc4)c-3c/c2=N\CCCN2CCOCC2)cc1 | 0.8 µg/mL | 6 µg/mL | 1 µg/mL
c1ccc(Nc2cc3nc4ccccc4n(-c4ccccc4)c-3c/c2=N\CCCN2CCCCC2)cc1 | 0.3 µg/mL | 1 µg/mL | 0.3 µg/mL
CCN1CCCC(/N=c2\cc3n(-c4ccccc4)c4ccccc4nc-3cc2Nc2ccccc2)C1 (stereo not drawn) | 0.6 µg/mL | 6 µg/mL | 0.4 µg/mL

Compound | Concentration [1] | Concentration [2] | Concentration [3]
COC(C/N=c1\cc2n(-c3ccccc3)c3ccccc3nc-2cc1Nc1ccccc1)OC | 4 µg/mL | 100 µg/mL | 4 µg/mL
CC(C/N=c1\cc2n(-c3ccccc3)c3ccccc3nc-2cc1Nc1ccccc1)N(C)C (stereo not drawn) | 1 µg/mL | 4 µg/mL | 0.8 µg/mL
OCCCN1CCN(CCC/N=c2\cc3n(-c4ccc(Cl)cc4)c4ccccc4nc-3cc2Nc2ccc(Cl)cc2)CC1 | 0.5 µg/mL | 2 µg/mL | 0.6 µg/mL
CN1CCN(CCC/N=c2\cc3n(-c4ccccc4)c4ccccc4nc-3cc2Nc2ccccc2)CC1 | 0.5 µg/mL | 1 µg/mL | 0.5 µg/mL
Clc1ccc(Nc2cc3nc4ccccc4n(-c4ccc(Cl)cc4)c-3c/c2=N\C2CCCCC2)cc1 | 1 µg/mL | 20 µg/mL | 2 µg/mL
CC1(C)CC(/N=c2\cc3n(-c4ccc(Cl)cc4)c4ccccc4nc-3cc2Nc2ccc(Cl)cc2)CC(C)(C)N1 | 0.5 µg/mL | 2 µg/mL | 0.2 µg/mL
c1ccc(Nc2cc3nc4ccccc4n(-c4ccccc4)c-3c/c2=N\CC2CCCCC2)cc1 | 2 µg/mL | 100 µg/mL | 2 µg/mL
CCOc1ccc(Nc2cc3nc4ccccc4n(-c4ccc(OCC)cc4)c-3c/c2=N\CC(C)C)cc1 | 4 µg/mL | 100 µg/mL | 4 µg/mL
Clc1ccc(Nc2cc3nc4ccccc4n(-c4ccc(Cl)cc4)c-3c/c2=N\CCCN2CCOCC2)cc1 | 0.4 µg/mL | 12 µg/mL | 0.5 µg/mL
c1ccc(Nc2cc3nc4ccccc4n(-c4ccccc4)c-3c/c2=N\C2CCCC2)cc1 | 3 µg/mL | 100 µg/mL | 3 µg/mL
N=c1cc2n(-c3ccc(Cl)cc3)c3ccccc3nc-2cc1Nc1ccc(Cl)cc1 | 3 µg/mL | 40 µg/mL | 3 µg/mL
c1ccc(Nc2cc3nc4ccccc4n(-c4ccccc4)c-3c/c2=N\C2CCCCCC2)cc1 | 2 µg/mL | 20 µg/mL | 2 µg/mL
CCN1CCCC1C/N=c1\cc2n(-c3ccccc3)c3ccccc3nc-2cc1Nc1ccccc1 (stereo not drawn) | 0.4 µg/mL | 6 µg/mL | 0.5 µg/mL
Clc1ccc(Nc2cc3nc4ccccc4n(-c4ccc(Cl)cc4)c-3c/c2=N\CCCNC2CCCCC2)cc1 | 0.2 µg/mL | 1 µg/mL | 0.2 µg/mL
OCCC/N=c1\cc2n(-c3ccccc3)c3ccccc3nc-2cc1Nc1ccccc1 | 8 µg/mL | 20 µg/mL | 4 µg/mL
CC(C)C/N=c1\cc2n(-c3ccccc3)c3ccc(Cl)cc3nc-2cc1Nc1ccccc1 | 3 µg/mL | 100 µg/mL | 2 µg/mL
CC/N=c1\cc2n(-c3ccc(Cl)cc3)c3ccccc3nc-2cc1Nc1ccc(Cl)cc1 | 2 µg/mL | 100 µg/mL | 2 µg/mL
CC(C)C(C)/N=c1\cc2n(-c3ccc(Cl)cc3)c3ccccc3nc-2cc1Nc1ccc(Cl)cc1 (stereo not drawn) | 4 µg/mL | 30 µg/mL | 3 µg/mL

— ChEMBL document CHEMBL1124233, “Clofazimine analogues active against a clofazimine-resistant organism” (J Med Chem, 1988)
